Data taken from ChEMBL document CHEMBL2163226, “Discovery of novel N-phenylphenoxyacetamide derivatives as EthR inhibitors and ethionamide boosters by combining high-throughput screening and synthesis” (J Med Chem, 2012).
Activity calls are given as the source filed them. The calls are words filed in the database; no cut-off is given here.

Experiments:
[1] = tested on: Mycobacterium tuberculosis; test: Antituberculosis activity against Mycobacterium tuberculosis H37Rv-GFP infected in mouse Raw 264.7 cells assessed as microbial growth inhibition at 10 uM by automated fluorescent confocal microscopy; format: functional, organism-based
Method in brief: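 Raw264.7 macrophages were infected with H37Rv-GFP (MOI 1:1, 2 h, 37 °C, shaking). Extracellular bacilli were killed with 20 μM amikacin for 1 h, then infected cells were incubated with compound at 10 μM alone for 5 days (37 °C, 5% CO2). After SYTO 60 staining, confocal imaging (488/635 nm) gave the percentage of infected cells; values are the average of two replicates.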

[2] = target: HTH-type transcriptional regulator EthR (Mycobacterium smegmatis (strain ATCC 700084 / mc(2)155)) (UniProt A0R666); test: Binding affinity to Mycobacterium smegmatis mc2 155 EthR assessed as protein thermal unfolding at 20 uM by SYPRO Orange dye based thermal shift assay; conditions: Mycolicibacterium smegmatis MC2 155
HTH-type transcriptional regulator EthR (Mycobacterium smegmatis (strain ATCC 700084 / mc(2)155)), sequence (A0R666 whole entry): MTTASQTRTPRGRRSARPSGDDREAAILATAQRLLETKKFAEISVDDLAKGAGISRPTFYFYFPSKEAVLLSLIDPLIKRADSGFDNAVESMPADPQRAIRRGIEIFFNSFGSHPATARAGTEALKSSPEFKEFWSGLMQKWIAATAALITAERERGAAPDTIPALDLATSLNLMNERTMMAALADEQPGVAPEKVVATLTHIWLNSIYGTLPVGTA
Method in brief: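 Purified EthR (10 μM final) was mixed with 20 μM ligand, 2.5× SYPRO Orange and 1% DMSO in EthR buffer. Samples were heated from 37 to 85 °C at 0.04 °C/s in a qPCR instrument, with fluorescence read at Ex/Em 465/510 nm. Tm was taken as the sigmoid inflection, and ΔTm as holo minus apo Tm. Values are the mean of two experiments.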

[3] = target: HTH-type transcriptional regulator EthR (Mycobacterium tuberculosis) (UniProt P9WMC1); test: Inhibition of EthR in Mycobacterium tuberculosis H37Rv-GFP infected in mouse Raw 264.7 cells assessed as boosting of 0.1 uM ethionamide-induced microbial growth inhibition at 10 uM by automated fluorescent confocal microscopy; format: cell-based
HTH-type transcriptional regulator EthR (Mycobacterium tuberculosis), sequence (P9WMC1 whole entry): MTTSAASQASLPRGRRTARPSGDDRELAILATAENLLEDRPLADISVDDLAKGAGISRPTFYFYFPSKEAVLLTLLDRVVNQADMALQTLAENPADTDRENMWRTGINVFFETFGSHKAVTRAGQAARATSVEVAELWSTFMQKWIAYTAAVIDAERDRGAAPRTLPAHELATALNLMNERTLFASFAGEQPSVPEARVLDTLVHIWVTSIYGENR

[4] = target: HTH-type transcriptional regulator EthR (Mycobacterium smegmatis (strain ATCC 700084 / mc(2)155), UniProt A0R666); test: Inhibition at EthR in Mycobacterium smegmatis mc2 155 assessed as reactivation of beta-glucuronidase activity measured over 48 hrs by Spectrophotometry; set-up: species or system Mycolicibacterium smegmatis MC2 155
HTH-type transcriptional regulator EthR (Mycobacterium smegmatis (strain ATCC 700084 / mc(2)155), UniProt A0R666), sequence (A0R666 whole entry): as the sequence (A0R666 whole entry) above
Method in brief: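 The reporter was M. smegmatis mc²155 carrying P1 (single-copy, hsp60-driven ethR overexpression) and P2 (uidA under the ethA promoter/operator). Culture at OD600 0.2 was mixed with MUG and compound in 10% DMSO solution. MU fluorescence (ex 390/[…]) was read at 0, 24 and 48 h at 37 °C. IC50 came from dose–response; the P2-only strain served as positive control.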

Compound: COc1cccc(OCC(=O)Nc2ccc(-c3nc4ccccc4s3)cc2)c1
- growth inhibition (GI) [1]: inactive
- ΔTm [2]: 9.9 °C
- growth inhibition (GI) [3]: 67.6%

Compound: O=C(COc1cccc(Oc2ccccc2)c1)Nc1ccc(Cl)c(Cl)c1
- ΔTm [2]: 8.9 °C
- growth inhibition (GI) [3]: -1.6%

Compound: COc1cccc(NC(=O)COc2ccc(C(F)(F)F)cc2)c1
- ΔTm [2]: 5 °C
- growth inhibition (GI) [3]: -1.5%

Compound: Cc1ccc(OCC(=O)Nc2ccc(-c3nc4ncccc4o3)cc2)c(C)c1
- IC50 [4]: < 10 µM

Compound: O=C(COc1ccc(C(F)(F)F)cc1)Nc1ccc(Cl)c(Cl)c1
- ΔTm [2]: 8.1 °C
- growth inhibition (GI) [3]: -8.4%

Compound: COc1ccc(OCC(=O)Nc2ccc(Cl)c(Cl)c2)cc1
- ΔTm [2]: 6.1 °C
- growth inhibition (GI) [3]: -0.6%

Compound: O=C(CCl)N(Cc1ccccc1)c1ccccc1
- inhibition [2]: inactive

Compound: O=C(COc1ccc(F)c(F)c1)Nc1ccc(Oc2ccccc2)cc1
- ΔTm [2]: 5.7 °C
- growth inhibition (GI) [3]: -13.5%

Compound: Oc1cccc(Oc2ccccc2)c1
- inhibition [2]: Active

Compound: COc1ccccc1NC(=O)CCl
- inhibition [2]: inactive

Compound: O=C(CCl)N(c1ccccc1)C1CCCCC1
- inhibition [2]: inactive

Compound: Cc1ccc2cc(NC(=O)CCl)ccc2n1
- inhibition [2]: Active

Compound: COc1cccc(SCC(=O)Nc2ccc(-c3nc4ccccc4s3)cc2)c1
- ΔTm [2]: 6.2 °C

Compound: O=C(COc1ccc(Cl)c(Cl)c1)Nc1ccc(C(F)(F)F)cc1
- ΔTm [2]: 7.5 °C
- growth inhibition (GI) [3]: -5.4%

Compound: COc1cccc(O)c1
- inhibition [2]: Active

Compound: O=C(CCl)Nc1ccccc1
- inhibition [2]: Active

Compound: O=C(CCl)Nc1ccc(-c2nc3ccccc3s2)cc1
- inhibition [2]: Active

Compound: COc1cccc(OCC(=O)Nc2ccc(-c3ccccc3)cc2)c1
- ΔTm [2]: 7 °C
- growth inhibition (GI) [3]: -2.9%

Compound: O=C(COc1ccc(Cl)cc1)Nc1ccc(Cl)c(Cl)c1
- ΔTm [2]: 6.9 °C
- growth inhibition (GI) [3]: -17.9%

Compound: COc1ccc(NC(=O)CCl)cc1
- inhibition [2]: Active

Compound: COc1cccc(OCC(=O)Nc2ccc(Oc3ccccc3)cc2)c1
- ΔTm [2]: 6.7 °C
- growth inhibition (GI) [3]: -17.5%

Compound: O=C(COc1ccc(-c2ccccc2)cc1)Nc1ccc2c(c1)OCO2
- ΔTm [2]: 7 °C
- growth inhibition (GI) [3]: -3%

Compound: COc1cccc(OCC(=O)Nc2ccc(Cl)c(Cl)c2)c1
- ΔTm [2]: 6.8 °C
- growth inhibition (GI) [3]: 26.7%

Compound: O=C(COc1cccc(Oc2ccccc2)c1)Nc1ccccc1
- ΔTm [2]: 6.1 °C
- growth inhibition (GI) [3]: 2.2%

Compound: Cc1ccc(-n2nc3ccc(NC(=O)COc4ccccc4C)cc3n2)cc1
- IC50 [4]: 2.9 µM
- ΔTm [2]: 6.4 °C
- growth inhibition (GI) [3]: 10.9%

Compound: N#Cc1ccc(NC(=O)COc2cccc(Oc3ccccc3)c2)cc1
- ΔTm [2]: 6.7 °C
- growth inhibition (GI) [3]: -8.9%

Compound: O=C(CCl)Nc1ccccc1-c1ccccc1
- inhibition [2]: inactive

Compound: O=C(CCl)Nc1ccc2c(c1)OCO2
- inhibition [2]: Active

Compound: Oc1ccc(C(F)(F)F)cc1
- inhibition [2]: Active

Compound: O=C(CCl)N1CCCc2ccccc21
- inhibition [2]: Active

Compound: O=C(COc1ccc(Cl)cc1Cl)Nc1ccc2nc3n(c(=O)c2c1)CCCC3
- IC50 [4]: < 10 µM

Compound: Cc1ccc2cc(NC(=O)COc3ccccc3F)ccc2n1
- ΔTm [2]: 5.1 °C
- growth inhibition (GI) [3]: 83.2%

Compound: COc1cccc(OCC(=O)Nc2ccc3nc(C)ccc3c2)c1
- ΔTm [2]: 6.6 °C
- growth inhibition (GI) [3]: 6.5%

Compound: COc1cccc(OCC(=O)Nc2ccc(Cl)cc2)c1
- ΔTm [2]: 6.1 °C
- growth inhibition (GI) [3]: 92.6%

Compound: O=C(COc1cccc(Oc2ccccc2)c1)Nc1ccc2c(c1)OCO2
- ΔTm [2]: 8.2 °C
- growth inhibition (GI) [3]: 5.7%

Compound: Cc1ccc(OCC(=O)Nc2ccc(Cl)c(Cl)c2)cc1
- ΔTm [2]: 6.8 °C
- growth inhibition (GI) [3]: -10.4%

Compound: O=C(CCl)Nc1ccc(Cl)c(Cl)c1
- inhibition [2]: Active

Compound: O=C(CCl)Nc1ccc(Oc2ccccc2)cc1
- inhibition [2]: Active

Compound: N#Cc1cccc(OCC(=O)Nc2ccc(-c3nc4ccccc4s3)cc2)c1
- ΔTm [2]: 8.1 °C
- growth inhibition (GI) [3]: 53.4%

Compound: CCOc1ccc(NC(=O)CCl)c(Oc2ccccc2)c1
- inhibition [2]: inactive

Compound: N#Cc1cccc(NC(=O)COc2cccc(Oc3ccccc3)c2)c1
- ΔTm [2]: 5.7 °C
- growth inhibition (GI) [3]: -7.2%

Compound: CN(C(=O)CCl)c1ccccc1
- inhibition [2]: Active

Compound: COc1ccc(N(C)C(=O)CCl)cc1
- inhibition [2]: Active

Compound: O=C(COc1ccc(F)c(F)c1)Nc1ccc(C(F)(F)F)cc1
- ΔTm [2]: 5.6 °C
- growth inhibition (GI) [3]: -12.5%

Compound: O=C(COc1ccc(C(F)(F)F)cc1)Nc1ccc2c(c1)OCO2
- ΔTm [2]: 6.2 °C
- growth inhibition (GI) [3]: 1.4%
